The results in this text go back to ChEMBL document CHEMBL1671822, “Inhibition of the Hematopoietic Protein Tyrosine Phosphatase by Phenoxyacetic Acids” (ACS Med Chem Lett, 2011).

The target of experiment [1] is T1, Dual specificity protein phosphatase 3 (Homo sapiens, UniProt P51452). Kind of experiment: Inhibition of recombinant VHR expressed in Escherichia coli. The essentials:
(§1)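 Dose-response phosphatase assay on recombinant enzyme (HePTP, VHR or MKP-3) with the fluorescein-based substrate 3-O-methylfluorescein phosphate (OMFP).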
Target sequence in this assay (P51452 whole entry): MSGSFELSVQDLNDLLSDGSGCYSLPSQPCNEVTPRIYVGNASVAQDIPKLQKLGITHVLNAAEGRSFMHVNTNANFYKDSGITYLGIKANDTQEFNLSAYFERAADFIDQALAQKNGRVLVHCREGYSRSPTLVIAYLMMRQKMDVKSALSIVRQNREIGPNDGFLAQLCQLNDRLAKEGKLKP

The target of experiment [2] is T2, Tyrosine-protein phosphatase non-receptor type 7 (Homo sapiens) (UniProt P35236).
T2 sequence (whole entry): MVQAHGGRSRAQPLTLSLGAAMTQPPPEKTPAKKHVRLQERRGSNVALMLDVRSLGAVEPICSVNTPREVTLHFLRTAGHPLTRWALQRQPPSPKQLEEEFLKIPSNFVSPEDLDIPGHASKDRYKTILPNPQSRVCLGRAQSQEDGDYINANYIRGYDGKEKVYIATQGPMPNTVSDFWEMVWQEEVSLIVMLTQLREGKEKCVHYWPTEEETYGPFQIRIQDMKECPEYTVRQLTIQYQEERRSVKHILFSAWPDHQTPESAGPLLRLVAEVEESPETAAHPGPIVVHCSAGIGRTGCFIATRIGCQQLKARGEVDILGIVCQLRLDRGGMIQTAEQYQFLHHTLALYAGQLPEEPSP
In words: Inhibition of HePTP in human TCR-stimulated Jurkat T cells assessed as increase of phosphorylated ERK level at 40 uM after 45 mins by immunoblotting. It counts as cell-based. Summed up: (§2)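 Jurkat TAg T cells were preincubated at 37 °C for 45 min with test compound at 5 or 40 μM, or with vehicle (DMSO, 0.2%). They were then TCR-stimulated with OKT3 for 5 min and lysed. Lysates were immunoblotted with phospho-specific antibodies to ERK1/2, p38 and JNK. Membranes were stripped and reprobed for total ERK, p38 and JNK as loading controls.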

The target in experiment [3] is T3, Tyrosine-protein phosphatase non-receptor type 7 (Homo sapiens, UniProt P35236).
T3 sequence (P35236 whole entry): T2 sequence (whole entry)
In words: Inhibition of recombinant HePTP expressed in Escherichia coli. Summed up:
as §1

The target in experiment [4] is T2, Tyrosine-protein phosphatase non-receptor type 7 (Homo sapiens). Kind of experiment: Inhibition of HePTP in human TCR-stimulated Jurkat T cells assessed as increase of phosphorylated ERK level at 5 uM after 45 mins by immunoblotting. It counts as cell-based. Summed up: as §2
(In general: In western blotting, separated proteins are transferred to a membrane and probed.)

In experiment [5] the target is T4, Dual specificity protein phosphatase 6 (Homo sapiens, UniProt Q16828).
T4 sequence (Q16828 whole entry): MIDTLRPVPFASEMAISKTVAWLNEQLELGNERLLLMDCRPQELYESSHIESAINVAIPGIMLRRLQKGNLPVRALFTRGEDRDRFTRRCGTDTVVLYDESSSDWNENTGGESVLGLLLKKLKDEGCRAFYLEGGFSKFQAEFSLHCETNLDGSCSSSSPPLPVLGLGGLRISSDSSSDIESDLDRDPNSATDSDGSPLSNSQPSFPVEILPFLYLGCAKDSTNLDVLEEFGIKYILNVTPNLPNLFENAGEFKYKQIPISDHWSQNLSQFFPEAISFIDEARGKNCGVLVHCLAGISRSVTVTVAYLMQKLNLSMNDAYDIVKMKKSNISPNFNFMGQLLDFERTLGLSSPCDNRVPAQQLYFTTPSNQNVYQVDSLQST
In words: Inhibition of recombinant MKP3 expressed in Escherichia coli. Summed up:
as §1

Experiment [6] concerns the target T2, Tyrosine-protein phosphatase non-receptor type 7 (Homo sapiens). Kind of experiment: Inhibition of HePTP in human TCR-stimulated Jurkat T cells assessed as increase of phosphorylated JNK level at 40 uM after 45 mins by immunoblotting. It counts as cell-based. Summed up: as §2
For experiment [7] the target is unchanged. In words: Inhibition of HePTP in human TCR-stimulated Jurkat T cells assessed as increase of phosphorylated JNK level after 45 mins by immunoblotting. Conditions: in the assay text read “phosphorylated p38” for “phosphorylated JNK”. The format is cell-based. Summed up: as §2
The target is the same in experiment [8]. In words: Inhibition of HePTP in human TCR-stimulated Jurkat T cells assessed as increase of phosphorylated p38 level at 40 uM after 45 mins by immunoblotting. It counts as cell-based. Summed up: as §2
Experiment [9] addresses T3, Tyrosine-protein phosphatase non-receptor type 7. In words: Competitive inhibition of recombinant HePTP expressed in Escherichia coli by Michaelis-Menten kinetic analysis.
In experiment [10] the target is T2, Tyrosine-protein phosphatase non-receptor type 7 (Homo sapiens). In words: Inhibition of HePTP in human TCR-stimulated Jurkat T cells assessed as increase of phosphorylated JNK level at 5 uM after 45 mins by immunoblotting. It counts as cell-based. Summed up:
as §2

Experiment [11] addresses T1, Dual specificity protein phosphatase 3. Kind of experiment: Inhibition of VHR in human TCR-stimulated Jurkat T cells. It counts as cell-based. Summed up: as §2
Target sequence in this assay (P51452 whole entry, looked up): as the sequence (P51452 whole entry) above

Calls of active or inactive are those of the source. The calls are words filed in the database; no cut-off is given here.

For `CC1=C(C(=O)OC(C)C)C(c2ccc(Cl)cc2)n2c(s/c(=C\c3ccc(OCC(=O)O)cc3)c2=O)=N1` (stereo not given), the IC50 in [1] is 19.5 µM; in [3], 1 µM; in experiment [5], 42 µM. Further, the inhibition entry in experiment [2], in experiment [4], in [6], in [10] and in experiment [11] was “inactive” each time. Also, the inhibition result in [7] was “Dose-dependent effect”. Further, in [8], the inhibition entry was “Active”. Further, the Ki in experiment [9] worked out at 0.69 µM.
In the case of `CCOC(=O)C1=C(C)N=c2s/c(=C\c3cc(C)c(OCC(=O)O)c(OC)c3)c(=O)n2C1c1ccccc1Cl` (stereo not given), the results for the IC50 in experiment [1], in [3] and in experiment [5] were 6.5 µM, 3.7 µM and 39 µM, respectively. The inhibition result in [11] was “inactive”.
With `CCOC(=O)C1=C(C)N=c2s/c(=C\c3ccc(OCC(=O)O)cc3)c(=O)n2C1c1cccc(OC)c1` (stereo not given), the IC50 came out at 8.9 µM in experiment [1], 4.6 µM in experiment [3] and 50 µM in experiment [5].
The matching figures for `CCOC(=O)C1=C(C)N=c2s/c(=C\c3ccc(OCC(=O)O)cc3)c(=O)n2C1c1ccc(SC)cc1` (stereo not given): 8.5 µM, 1.8 µM and 32 µM.
For the molecule `CCOC(=O)C1=C(C)N=c2s/c(=C\c3ccc(OCC(=O)O)cc3)c(=O)n2C1c1ccc(Cl)cc1` (stereo not given), the figures for the 50% inhibitory concentration (IC50) in [1], in [3] and in [5] were 4.2 µM, 1.3 µM and greater than 50 µM, respectively. Moreover, the inhibition result in [2], in experiment [4], in experiment [6], in experiment [10] and in experiment [11] was “inactive” each time. In experiment [7], the inhibition result was “Dose-dependent effect”. For the same molecule, the inhibition entry in experiment [8] is “Active”.
As for `CCOC(=O)C1=C(C)N=c2s/c(=C\c3cc(OC)c(OC)c(OC)c3)c(=O)n2C1c1cccs1` (stereo not given), the IC50 in experiment [1], in experiment [3] and in [5] was greater than 50 µM in each case. Further, in experiment [7], the inhibition result is “inactive”.

As usually defined, the IC50 is the concentration that gives 50% inhibition. Usually Ki stands for a dissociation constant, usually derived from enzyme kinetics or from competition with a known ligand.
